Data as given in article PMC3734847 (Integrative biology : quantitative biosciences from nano to …, 2012).
“And” between values parts separate entries of the source, which are not always exact repeats. Equal values may be shown once. “Also recorded” adds a separate entry of the source. Read-outs that look alike come from different tables or passages of the source.

Key:
Tu212 SCC cells = experiment: Neutral Red dye cell viability; format: cell-based, human
Method in brief: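 Tu212 cells grown in DMEM/F12 with 10% FBS, penicillin/streptomycin and 2 mM L-glutamine at 37°C, 5% CO2. Plated in 96 wells and left overnight to adhere. Test compound (0–20 μM) or 0.1% DMSO vehicle added in triplicate. Neutral Red (50 μg/mL in fresh medium) added for 30 min at 37°C, then two PBS washes. Dye eluted with 0.5 N HCl/35% ethanol and read at OD570. Blank subtracted and triplicates averaged.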

NF-κB signaling pathway = experiment: Western blotting of xenograft tumor extracts for the NF-κB signaling pathway; format: in vivo, athymic nude mice; conditions: 6 weeks, Western blot
Method in brief: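 Tu212 cells (2 × 10^6) implanted s.c. in female athymic nude mice. Mice (n=10/group) dosed i.p. once daily, 5 days/week, with test compound at 12.5 or 25 mg/kg, or with vehicle (0.5% CMC/10% DMSO in water). Tumors lysed in RIPA buffer with protease inhibitors for 30 min on ice, then cleared at 13,000 rpm for 15 min at 4°C. 100 μg protein run on 10% SDS-PAGE and transferred to PVDF.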

Tu212 SCC xenografts [1] = experiment: H & E staining and immunohistochemistry of xenograft tumor tissues; format: in vivo, athymic nude mice
[2] = Pharmacokinetic study of EF31 i.p. in mice; format: in vivo, ND4 Swiss Webster mice; conditions: mouse; for AUC(0-inf) / Vd/F / half-life / Cmax / Tmax: male, ND4 Swiss Webster, plasma, ip; for Cmax / Tmax: mouse plasma; for Tmax: DMSO/0.5% CMC (10%/90%)
Method in brief: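 Male ND4 Swiss Webster mice (25–30 g) got one i.p. dose of 12.5 or 25 mg/kg in 10% DMSO/0.5% CMC. One submandibular blood sample per mouse, under ketamine/xylazine, at 0.08, 0.25, 0.5, 1, 2, 3, 4 or 6 h (n=3/time point). Heparinized plasma stored at −80°C, deproteinated with acetonitrile and run on LC/MS/MS with internal standard.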

[3] = Serum chemistry profile and pathologic examination of normal organs; format: in vivo, mice; conditions: 12.5 and 25 mg/kg i.p.
[4] = Aqueous solubility by laser nephelometry; format: physicochemical; conditions: phosphate buffered saline with 1% DMSO, pH 7.4
Tu212 SCC xenografts [5] = experiment: EF31 i.p. therapy of Tu212 SCC xenografts in female athymic nude mice; format: in vivo
[6] = 12.5 and 25 mg/kg i.p., dose-dependent
[7] = 12.5 mg/kg, 12.5 mg/kg i.p. single dose
[8] = 25 mg/kg, 25 mg/kg i.p. single dose

`O=C1/C(=C/c2ccccc2F)CNC/C1=C\c1ccccc1F` [EF24, reference compound] showed an IC50 (Tu212 SCC cells; read-out: IC50, viable cells, Tu212 cells, Neutral Red Dye assay, 0–20 μM, triplicate, 48 hours (Fig. 1 legend; methods: 72 h)) of 8 µM.
With `O=C1C(=Cc2ccccn2)CNCC1=Cc1ccccn1` [EF31, 3,5-bis(2-pyridinylmethylidene)-4-piperidone] the “level of phosphorylated IKKα in tumors vs control” value (NF-κB signaling pathway; 25 mg/kg i.p.) was “reduced”, the “level of total IKKα in tumors vs control” value (NF-κB signaling pathway; 25 mg/kg i.p.) was “increased in a dose-dependent manner” and the “level of IκBα phosphorylated at serine 32 and 36 in tumors” value (NF-κB signaling pathway; 12.5 and 25 mg/kg i.p.) was “increased”. The “level of phosphorylated IKKβ in tumors” value (NF-κB signaling pathway; 12.5 and 25 mg/kg i.p.) was “reduced”, the “level of phosphorylated NF-κB p65 at Ser276 in tumors” value (NF-κB signaling pathway; [6]) was “decreased” and the “level of total IKKβ in tumors” value (NF-κB signaling pathway; [6]) was “increased”. For the same molecule, the “level of total IκBα in tumors” value (NF-κB signaling pathway; [6]) was “decreased”, the “level of total p65 in tumors” value (NF-κB signaling pathway; [6]) was “decreased” and the “degree of IHC staining of phosphorylated IκBα in tumors” value (Tu212 SCC xenografts [1]; 0, 12.5 and 25 mg/kg i.p. daily 5 days a week for 5 weeks) was “stronger in tumors treated at 25 mg/kg than 12.5 mg/kg, which is stronger than that in the control”. The “H & E staining of tumor tissues” value (Tu212 SCC xenografts [1]; 25 mg/kg i.p. daily 5 days a week for 5 weeks) was “tumor cells are replaced with fibrous scar tissue”, the IC50 (Tu212 SCC cells; Homo sapiens, TU212, read-out: IC50, viable cells) was 7 µM and the AUC(0-inf) ([2]; 12.5 mg/kg) was 3390 ng·h/mL. The Vd/F ([2]; 12.5 mg/kg) was 11.5 L/kg, the half-life ([2]; 12.5 mg/kg) was 2.2 h and the Cmax [2, 7] was 1070 ng/mL. The Tmax [2, 7] was 0.25 h, the AUC(0-inf) ([2]; 25 mg/kg) was 7770 ng·h/mL and the Vd/F ([2]; 25 mg/kg) was 11.1 L/kg. For the same molecule, the half-life ([2]; 25 mg/kg) was 2.4 h, the Cmax [2, 8] was 2130 ng/mL and the Tmax [2, 8] was 0.5 h. The “estimated volumes of distribution” value ([2]; 12.5 and 25 mg/kg i.p.) was ~ 11 L/kg, the “pathologic examination (hematoxylin-eosin) of liver, kidneys, lungs and spleen” value ([3]; n = 5/group) was “normal” and the serum chemistry profile ([3]; treated mice, normal values from the University of Minnesota) was “all within the normal values”. The solubility at 90 min [4] was 13 µg/mL and 47 µM, the “tumor size vs vehicle control” value (Tu212 SCC xenografts [5]; 12.5 mg/kg i.p. once/day 5 days/week, n = 10, p < 0.05–0.01) was “reduced tumor size significantly” and the “dose relative to maximally tolerated dose (MTD)” value (Tu212 SCC xenografts [5]; 25 mg/kg i.p.) was “may be above the maximally tolerated dose”. The “animals died, apparently due to treatment” value (Tu212 SCC xenografts [5]; 25 mg/kg i.p. group, n = 10) was “three”, the “tumor size / tumor growth vs vehicle control” value (Tu212 SCC xenografts [5]; 25 mg/kg i.p. once/day 5 days/week, n = 10, p < 0.05–0.01) was “inhibited tumor growth almost completely; also recorded: reduced tumor size significantly” and the “temporary reduction of body weight” value (Tu212 SCC xenografts [5]; 25 mg/kg i.p., on average, regained as treatment continued) was ~ 10%. The “suppression of tumor growth, dose dependence” value (Tu212 SCC xenografts [5]; 12.5 and 25 mg/kg i.p. daily 5 days a week for over one month) was “dose-dependent suppression of tumor growth”.
